In ChEMBL document CHEMBL1955829, “Synthesis and biological evaluation of 4β-sulphonamido and 4β-[(4'-sulphonamido)benzamide]podophyllotoxins as DNA topoisomerase-IIα and apoptosis inducing agents” (2012):
Activity calls are given as the source filed them. The rule behind the calls is not given here.

Tests used:
COLO 205 [1] = assay: Induction of apoptosis in human COLO205 cells assessed as up-regulation of p21 at 4 uM after 24 hrs by Western blotting analysis; assay type: functional, cell-based
Procedure, shortened: (§1)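 Colo-205 cells treated 24 h at 4 µM and lysed in ice-cold RIPA with protease inhibitors and NaF. Protein measured by Bradford; 50 µg per lane run on 12% SDS-PAGE and transferred to PVDF. Membrane blocked 2 h, primary antibody (topo-IIα/β, p21, p16, pro-caspase-3, NF-kB p65) overnight at 4 °C, HRP secondary 1:2000 for 1 h, chemiluminescence detection; β-actin as loading control. Reduced procaspase-3 taken as caspase-3 activation.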

[2] = target: DNA topoisomerase 2-alpha (Homo sapiens) (UniProt P11388); assay: Inhibition of topoisomerase 2alpha in human in COLO205 cells assessed as induction of single-strand DNA breaks at 4 uM after 24 hrs by comet assay; assay type: cell-based; details: COLO 205
Procedure, shortened: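 Colo-205 cells treated 24 h at 4 µM. Electrophoresis 20 min at 40 V in 0.5% TBE pH 8. Slides stained with SYBR green 30 min and imaged by fluorescence microscopy at 20×.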

COLO 205 [3] = assay: Up-regulation of topoisomerase 2alpha in human COLO205 cells at 4 uM after 24 hrs by Western blotting analysis in presence of HDAC inhibitor, trichostatin A; assay type: functional, cell-based
Procedure, shortened: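 Colo-205 cells exposed 24 h to test agent plus TSA, each at 4 µM. Western blot of lysates probed for topo-IIα, with β-actin as loading control.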

COLO 205 [4] = assay: Cell cycle arrest in human COLO205 cells assessed as accumulation at G1 phase at 4 uM after 24 hrs by FACS analysis in presence of HDAC inhibitor, trichostatin A (reference value: 70.57%); assay type: functional
Procedure, shortened: (§2)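 Colo-205 cells seeded at […] per 60 mm dish and treated 24 h at 4 µM; TSA arm used TSA at 4 µM for 12 h. Cells trypsinised, fixed in ice-cold 70% ethanol 30 min at 4 °C, RNase 1 mg/mL 30 min at 37 °C, then propidium iodide/citrate/Triton stain. DNA content of 20,000 events read by flow cytometry; phase percentages from histograms.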

COLO 205 [5] = assay: Cell cycle arrest in human COLO205 cells assessed as accumulation at G0 phase at 4 uM after 24 hrs by FACS analysis (reference value: 4.29%); assay type: functional; procedure, shortened: as §2
COLO 205 [6] = assay: Induction of apoptosis in human COLO205 cells assessed as up-regulation of p16 at 4 uM after 24 hrs by Western blotting analysis; assay type: functional, cell-based; procedure, shortened: as §1
MCF7 = assay: Growth inhibition of human MCF7 cells after 48 hrs by sulforhodamine B assay; assay type: functional; details: MCF7, 48 h
Procedure, shortened: (§3)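 Cells grown in DMEM with 10% FBS and 2 mM L-glutamine, plated at densities set by doubling time, and held 24 h before dosing. Exposure was 48 h to 0.1, 1, 10 and 100 µM in triplicate wells. Cells fixed with cold TCA (final 10%) 60 min at 4 °C and stained with 0.4% SRB 20 min. Bound dye eluted in 10 mM Tris base and read at 540 nm (690 nm reference). GI50 is the concentration giving 50% reduction in net protein gain versus control; values are the mean of three determinations.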

[7] = target: T1, Serine/threonine-protein kinase Chk1 (Homo sapiens) (UniProt O14757); assay: Increase in Chk1 phosphorylation at Ser345 in human COLO205 cells after 24 hrs; assay type: cell-based; details: COLO 205
T1 sequence (whole entry): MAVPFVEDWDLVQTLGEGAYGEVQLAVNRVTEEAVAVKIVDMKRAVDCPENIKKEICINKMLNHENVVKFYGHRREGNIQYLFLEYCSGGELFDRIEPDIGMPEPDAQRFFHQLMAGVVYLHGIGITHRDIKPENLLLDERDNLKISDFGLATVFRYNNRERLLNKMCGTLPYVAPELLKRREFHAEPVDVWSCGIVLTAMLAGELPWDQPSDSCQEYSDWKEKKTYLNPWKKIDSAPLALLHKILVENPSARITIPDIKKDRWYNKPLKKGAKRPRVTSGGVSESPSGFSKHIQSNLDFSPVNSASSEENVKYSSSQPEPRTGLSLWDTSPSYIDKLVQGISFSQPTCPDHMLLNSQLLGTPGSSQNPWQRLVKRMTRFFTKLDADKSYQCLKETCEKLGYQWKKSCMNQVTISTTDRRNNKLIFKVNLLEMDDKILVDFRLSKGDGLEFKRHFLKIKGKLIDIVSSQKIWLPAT
Procedure, shortened: (§4)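 Colo-205 cells on coverslips treated 24 h at 4 µM. Fixed in 4% paraformaldehyde, permeabilised with 0.2% Triton X-100, held in methanol overnight at 4 °C, and blocked with 1% BSA. Stained with anti-phospho-ATM (S1981) or anti-phospho-Chk1 (1:100) for 2 h at room temperature, then FITC anti-rabbit secondary for 1 h; DAPI/PI counterstain and confocal imaging.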

KB = assay: Growth inhibition of human KB cells after 48 hrs by sulforhodamine B assay; assay type: functional; procedure, shortened: as §3
[8] = target: Serine-protein kinase ATM (Homo sapiens) (UniProt Q13315); assay: Induction of ATM activation in human COLO205 cells at 4 uM after 24 hrs by ATM S1981 staining; assay type: cell-based; details: COLO 205; procedure, shortened: as §4
[9] = target: DNA topoisomerase 2-beta (Homo sapiens) (UniProt Q02880); assay: Inhibition of topoisomerase 2beta in human in COLO205 cells assessed as induction of double-strand DNA breaks at 4 uM after 24 hrs by gamma-H2AX staining-based Western blotting analysis; assay type: cell-based; details: COLO 205
Procedure, shortened: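 Colo-205 cells treated 24 h at 4 µM. Double-strand breaks detected with anti-phospho-Ser139 H2AX antibody, both by immunofluorescence staining and by Western blot, with β-actin as loading control.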

[10] = target: DNA topoisomerase 2-alpha (Homo sapiens) (UniProt P11388); assay: Inhibition of topoisomerase 2alpha using pBR322 DNA as substrate at 50 uM after 30 mins by gel electrophoresis
Procedure, shortened: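 Purified topo-IIα enzyme (4 U/µL) incubated with pBR322 plasmid DNA and compound at 50, 25 or 10 µM final, in fresh buffer containing ATP, KCl, MgCl2, DTT and Tris pH 8.0. Inhibition of DNA processing assessed on the resulting gel.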

HOP-62 = assay: Growth inhibition of human HOP62 cells after 48 hrs by sulforhodamine B assay; assay type: functional; details: HOP-62, 48 h; procedure, shortened: as §3
COLO 205 [11] = assay: Cell cycle arrest in human COLO205 cells assessed as accumulation at G2/M phase at 4 uM after 24 hrs by FACS analysis in presence of HDAC inhibitor, trichostatin A (reference value: 17.41%); assay type: functional; procedure, shortened: as §2
COLO 205 [12] = assay: Growth inhibition of human COLO205 cells after 48 hrs by sulforhodamine B assay; assay type: functional; details: COLO 205, 48 h; procedure, shortened: as §3
COLO 205 [13] = assay: Cytotoxicity against human COLO205 cells at 2 uM after 24 hrs by MTT assay; assay type: functional, cell-based
Procedure, shortened: (§5)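 Colo-205 cells plated at 10,000 per well, left overnight, then exposed 24 h at 2, 4 or 8 µM. MTT added for 2 h at 37 °C, formazan dissolved in extraction buffer, and optical density read at 570 nm against untreated cells.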

A549 = assay: Growth inhibition of human A549 cells after 48 hrs by sulforhodamine B assay; assay type: functional; details: A549, 48 h; procedure, shortened: as §3
COLO 205 [14] = assay: Cytotoxicity against human COLO205 cells at 4 uM after 24 hrs by MTT assay; assay type: functional, cell-based; procedure, shortened: as §5

Sequence of DNA topoisomerase 2-alpha (Homo sapiens) (P11388 whole entry): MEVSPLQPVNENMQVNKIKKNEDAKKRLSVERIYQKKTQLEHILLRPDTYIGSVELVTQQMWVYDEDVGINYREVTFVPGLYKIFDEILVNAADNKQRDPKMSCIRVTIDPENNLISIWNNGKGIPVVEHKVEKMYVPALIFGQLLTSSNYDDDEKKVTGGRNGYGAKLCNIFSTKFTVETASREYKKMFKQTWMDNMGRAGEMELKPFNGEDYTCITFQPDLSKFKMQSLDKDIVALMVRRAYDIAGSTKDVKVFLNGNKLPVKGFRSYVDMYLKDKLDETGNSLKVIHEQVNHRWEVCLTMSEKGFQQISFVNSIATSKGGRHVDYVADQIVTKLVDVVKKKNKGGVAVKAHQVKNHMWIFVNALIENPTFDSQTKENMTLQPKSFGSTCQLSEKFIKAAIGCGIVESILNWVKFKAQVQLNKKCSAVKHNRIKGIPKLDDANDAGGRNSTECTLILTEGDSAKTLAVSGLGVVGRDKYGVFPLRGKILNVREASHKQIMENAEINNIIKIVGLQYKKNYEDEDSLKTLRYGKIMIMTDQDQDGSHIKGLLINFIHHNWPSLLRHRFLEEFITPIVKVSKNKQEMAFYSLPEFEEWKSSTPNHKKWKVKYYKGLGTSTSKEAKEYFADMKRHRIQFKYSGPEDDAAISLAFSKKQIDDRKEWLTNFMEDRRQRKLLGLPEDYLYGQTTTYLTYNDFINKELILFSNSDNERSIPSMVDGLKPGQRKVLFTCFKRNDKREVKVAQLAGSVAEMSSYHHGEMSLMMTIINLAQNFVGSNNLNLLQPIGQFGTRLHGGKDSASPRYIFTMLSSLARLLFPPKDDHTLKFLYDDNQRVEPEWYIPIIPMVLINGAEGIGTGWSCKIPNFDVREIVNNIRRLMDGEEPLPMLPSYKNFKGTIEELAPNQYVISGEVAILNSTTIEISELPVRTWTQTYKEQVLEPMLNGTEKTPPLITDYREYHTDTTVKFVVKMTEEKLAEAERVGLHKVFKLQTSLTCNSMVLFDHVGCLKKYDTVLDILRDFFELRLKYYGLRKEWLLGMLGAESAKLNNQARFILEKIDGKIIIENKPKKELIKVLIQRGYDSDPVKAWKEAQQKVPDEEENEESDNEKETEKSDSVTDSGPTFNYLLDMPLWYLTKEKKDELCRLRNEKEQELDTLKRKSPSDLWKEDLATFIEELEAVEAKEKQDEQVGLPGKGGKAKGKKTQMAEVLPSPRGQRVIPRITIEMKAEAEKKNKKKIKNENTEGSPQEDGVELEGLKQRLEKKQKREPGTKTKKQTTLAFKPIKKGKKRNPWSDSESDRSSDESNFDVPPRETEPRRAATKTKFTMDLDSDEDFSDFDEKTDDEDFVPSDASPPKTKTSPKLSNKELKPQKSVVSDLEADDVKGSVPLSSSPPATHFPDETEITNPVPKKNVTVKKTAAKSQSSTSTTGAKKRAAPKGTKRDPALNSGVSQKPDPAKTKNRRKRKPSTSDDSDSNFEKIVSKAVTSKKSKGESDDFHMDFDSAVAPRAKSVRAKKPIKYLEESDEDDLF
Sequence of DNA topoisomerase 2-beta (Homo sapiens) (Q02880 whole entry): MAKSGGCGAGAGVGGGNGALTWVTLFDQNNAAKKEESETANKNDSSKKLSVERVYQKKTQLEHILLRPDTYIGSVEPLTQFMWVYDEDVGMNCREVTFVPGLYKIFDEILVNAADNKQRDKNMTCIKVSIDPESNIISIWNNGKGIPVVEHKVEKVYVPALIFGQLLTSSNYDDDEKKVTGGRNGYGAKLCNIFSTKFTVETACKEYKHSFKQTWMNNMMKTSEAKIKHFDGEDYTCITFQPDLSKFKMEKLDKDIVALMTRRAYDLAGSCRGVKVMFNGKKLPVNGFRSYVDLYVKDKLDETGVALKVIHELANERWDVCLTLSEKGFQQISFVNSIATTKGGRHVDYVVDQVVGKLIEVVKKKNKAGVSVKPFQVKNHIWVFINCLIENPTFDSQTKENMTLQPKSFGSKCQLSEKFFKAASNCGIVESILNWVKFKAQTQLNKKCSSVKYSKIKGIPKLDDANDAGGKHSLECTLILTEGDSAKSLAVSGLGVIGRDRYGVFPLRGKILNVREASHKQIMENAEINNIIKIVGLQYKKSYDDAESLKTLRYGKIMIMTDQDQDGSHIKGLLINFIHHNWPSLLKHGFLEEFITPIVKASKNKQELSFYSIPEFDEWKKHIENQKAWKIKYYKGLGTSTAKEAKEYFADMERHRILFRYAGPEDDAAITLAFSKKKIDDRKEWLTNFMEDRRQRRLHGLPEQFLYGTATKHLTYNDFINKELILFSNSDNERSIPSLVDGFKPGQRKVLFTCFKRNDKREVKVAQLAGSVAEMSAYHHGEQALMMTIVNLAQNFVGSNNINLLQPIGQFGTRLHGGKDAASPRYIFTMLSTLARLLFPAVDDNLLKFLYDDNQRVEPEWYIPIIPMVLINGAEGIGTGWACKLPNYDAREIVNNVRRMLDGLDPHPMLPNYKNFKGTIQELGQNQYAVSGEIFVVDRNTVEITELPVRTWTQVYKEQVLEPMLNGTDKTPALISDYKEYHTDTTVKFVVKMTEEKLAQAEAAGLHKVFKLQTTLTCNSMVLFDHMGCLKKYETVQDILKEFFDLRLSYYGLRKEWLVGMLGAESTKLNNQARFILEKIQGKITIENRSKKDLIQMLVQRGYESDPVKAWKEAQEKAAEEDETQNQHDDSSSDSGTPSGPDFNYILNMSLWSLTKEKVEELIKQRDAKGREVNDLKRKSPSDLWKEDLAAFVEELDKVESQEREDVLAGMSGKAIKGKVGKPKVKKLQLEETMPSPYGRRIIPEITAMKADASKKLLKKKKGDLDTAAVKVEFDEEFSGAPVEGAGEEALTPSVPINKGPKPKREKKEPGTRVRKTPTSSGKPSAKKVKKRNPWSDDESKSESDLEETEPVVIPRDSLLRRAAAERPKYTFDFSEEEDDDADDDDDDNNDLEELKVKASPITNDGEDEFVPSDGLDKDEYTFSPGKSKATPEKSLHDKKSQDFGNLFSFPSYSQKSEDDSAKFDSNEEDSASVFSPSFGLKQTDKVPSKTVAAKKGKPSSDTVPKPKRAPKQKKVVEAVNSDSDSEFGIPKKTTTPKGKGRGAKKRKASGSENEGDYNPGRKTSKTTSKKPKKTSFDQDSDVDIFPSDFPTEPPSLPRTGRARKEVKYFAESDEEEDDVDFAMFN

COC(=O)c1sccc1S(=O)(=O)N[C@@H]1c2cc3c(cc2[C@@H](c2cc(OC)c(OC)c(OC)c2)[C@H]2C(=O)OC[C@@H]21)OCO3
Activity (COLO 205 [1]): Active | inhibition [2]: 60% | Activity (COLO 205 [3]): Active | Activity (COLO 205 [4]): 18.8% | Activity (COLO 205 [5]): 23.94% | Activity (COLO 205 [6]): Active | GI50 (MCF7): 180 nM | Activity [7]: Active | GI50 (KB): 40 nM | Activity [8]: Active | inhibition [9]: 50% | inhibition [10]: Active | GI50 (HOP-62): 40 nM | Activity (COLO 205 [11]): 15.7% | GI50 (COLO 205 [12]): 40 nM | Activity (COLO 205 [13]): Active | GI50 (A549): 150 nM | Activity (COLO 205 [14]): Active

COc1cc([C@@H]2c3cc4c(cc3[C@@H](O[C@@H]3O[C@@H]5CO[C@@H](C)O[C@H]5[C@H](O)[C@H]3O)[C@H]3COC(=O)[C@H]23)OCO4)cc(OC)c1O [ETOPOSIDE]
Activity (COLO 205 [1]): Active | inhibition [2]: Active | Activity (COLO 205 [3]): Active | Activity (COLO 205 [4]): 21.74% | Activity (COLO 205 [5]): 5.95% | Activity (COLO 205 [6]): Active | GI50 (MCF7): 2110 nM | Activity [7]: Active | GI50 (KB): 310 nM | Activity [8]: Active | inhibition [9]: Active | inhibition [10]: Active | GI50 (HOP-62): 800 nM | Activity (COLO 205 [11]): 13.28% | GI50 (COLO 205 [12]): 130 nM | Activity (COLO 205 [13]): Active | GI50 (A549): 3080 nM | Activity (COLO 205 [14]): Active
